Assay results: ChEMBL document CHEMBL1806356, “Synthesis, characterization and antimicrobial studies of some new pyrazole incorporated imidazole derivatives” (Eur J Med Chem, 2011)

Key:
Escherichia coli [1] = assay: Antibacterial activity against Escherichia coli ATCC 25922 assessed as zone of inhibition at 1000 ug/ml after 24 hrs by agar diffusion method; format: functional; settings: ATCC 25922, 24 h, read-out: IZ
In short: (§1)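 Well diffusion on Mueller-Hinton agar seeded with 24 h old bacterial cultures. Test compounds were dissolved in DMSO at 1 and 0.5 mg/mL and added to labeled wells. Plates were incubated 24 h at 37 °C. The inhibition zone around each well was measured in mm. Triplicate experiments, standard deviation calculated.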

Aspergillus flavus [2] = assay: Antifungal activity against Aspergillus flavus at 1000 ug/ml after 72 hrs by agar diffusion method; format: functional; settings: read-out: DIZ
In short: (§2)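 Fungal spores were suspended in normal saline (one loopful in 3 mL) and lawned on agar plates. Wells were punched with a sterile cork borer and loaded with test compound in DMSO at the different concentrations. A DMSO solvent control was included. Petri dishes were prepared in triplicate and held at 25 °C for 72 h.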

Clostridium perfringens [3] = assay: Antibacterial activity against Clostridium perfringens assessed as zone of inhibition at 1000 ug/ml after 24 hrs by agar diffusion method; format: functional; settings: read-out: IZ
In short: (§3)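 Well diffusion on Mueller-Hinton agar seeded with 24 h old cultures. Compounds dissolved in DMSO at 1 and 0.5 mg/mL and added to wells punched with a sterile cork borer, with a DMSO-only control. Plates incubated 24 h at 37 °C. Read-out was the inhibition zone in mm, run in triplicate, standard deviation calculated.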

Salmonella typhimurium [4] = assay: Antibacterial activity against Salmonella Typhimurium assessed as zone of inhibition at 1000 ug/ml after 24 hrs by agar diffusion method; format: functional, Salmonella enterica subsp. enterica serovar Typhimurium; settings: Salmonella enterica, read-out: IZ; in short: as §1
Pseudomonas aeruginosa [5] = assay: Antibacterial activity against Pseudomonas aeruginosa ATCC 27853 assessed as zone of inhibition at 1000 ug/ml after 24 hrs by agar diffusion method; format: functional; settings: ATCC 27853, 24 h, read-out: IZ; in short: as §1
Salmonella typhimurium [6] = assay: Antibacterial activity against Salmonella Typhimurium assessed as zone of inhibition at 500 ug/ml after 24 hrs by agar diffusion method; format: functional, Salmonella enterica subsp. enterica serovar Typhimurium; settings: Salmonella enterica, read-out: IZ; in short: as §1
Candida albicans [7] = assay: Antifungal activity against Candida albicans at 500 ug/ml after 72 hrs by agar diffusion method; format: functional; settings: read-out: DIZ; in short: as §2
Nannizzia gypsea [8] = assay: Antifungal activity against Microsporum gypseum at 1000 ug/ml after 72 hrs by agar diffusion method; format: functional; settings: read-out: DIZ; in short: as §2
Aspergillus niger [9] = assay: Antifungal activity against Aspergillus niger at 500 ug/ml after 72 hrs by agar diffusion method; format: functional; settings: read-out: DIZ; in short: as §2
Bacillus subtilis [10] = assay: Antibacterial activity against Bacillus subtilis assessed as zone of inhibition at 1000 ug/ml after 24 hrs by agar diffusion method; format: functional; settings: read-out: IZ; in short: as §1
Staphylococcus aureus [11] = assay: Antibacterial activity against Staphylococcus aureus assessed as zone of inhibition at 500 ug/ml after 24 hrs by agar diffusion method; format: functional; settings: read-out: IZ; in short: as §1
Candida albicans [12] = assay: Antifungal activity against Candida albicans at 1000 ug/ml after 72 hrs by agar diffusion method by agar diffusion method; format: functional; settings: read-out: DIZ; in short: as §2
Clostridium perfringens [13] = assay: Antibacterial activity against Clostridium perfringens assessed as zone of inhibition at 500 ug/ml after 24 hrs by agar diffusion method; format: functional; settings: read-out: IZ; in short: as §3
Trichophyton rubrum [14] = assay: Antifungal activity against Trichophyton rubrum at 500 ug/ml after 72 hrs by agar diffusion method; format: functional; settings: read-out: DIZ; in short: as §2
Nannizzia gypsea [15] = assay: Antifungal activity against Microsporum gypseum at 500 ug/ml after 72 hrs by agar diffusion method; format: functional; settings: read-out: DIZ; in short: as §2
Aspergillus flavus [16] = assay: Antifungal activity against Aspergillus flavus at 500 ug/ml after 72 hrs by agar diffusion method; format: functional; settings: read-out: DIZ; in short: as §2
Bacillus subtilis [17] = assay: Antibacterial activity against Bacillus subtilis assessed as zone of inhibition at 500 ug/ml after 24 hrs by agar diffusion method; format: functional; settings: read-out: IZ; in short: as §1
Trichophyton rubrum [18] = assay: Antifungal activity against Trichophyton rubrum at 1000 ug/ml after 72 hrs by agar diffusion method; format: functional; settings: read-out: DIZ; in short: as §2
Escherichia coli [19] = assay: Antibacterial activity against Escherichia coli ATCC 25922 assessed as zone of inhibition at 500 ug/ml after 24 hrs by agar diffusion method; format: functional; settings: ATCC 25922, 24 h, read-out: IZ; in short: as §1
Staphylococcus aureus [20] = assay: Antibacterial activity against Staphylococcus aureus assessed as zone of inhibition at 1000 ug/ml after 24 hrs by agar diffusion method; format: functional; settings: read-out: IZ; in short: as §1
Pseudomonas aeruginosa [21] = assay: Antibacterial activity against Pseudomonas aeruginosa ATCC 27853 assessed as zone of inhibition at 500 ug/ml after 24 hrs by agar diffusion method; format: functional; settings: ATCC 27853, 24 h, read-out: IZ; in short: as §1
Aspergillus niger [22] = assay: Antifungal activity against Aspergillus niger at 1000 ug/ml after 72 hrs by agar diffusion method; format: functional; settings: read-out: DIZ; in short: as §2

Row | Structure (SMILES) | zone of inhibition at 1000 µg/mL (Escherichia coli [1]) | zone of inhibition at 1000 µg/mL (Aspergillus flavus [2]) | zone of inhibition at 1000 µg/mL (Clostridium perfringens [3]) | zone of inhibition at 1000 µg/mL (Salmonella typhimurium [4]) | zone of inhibition at 1000 µg/mL (Pseudomonas aeruginosa [5]) | zone of inhibition at 500 µg/mL (Salmonella typhimurium [6]) | zone of inhibition at 500 µg/mL (Candida albicans [7]) | zone of inhibition at 1000 µg/mL (Nannizzia gypsea [8]) | zone of inhibition at 500 µg/mL (Aspergillus niger [9]) | zone of inhibition at 1000 µg/mL (Bacillus subtilis [10]) | zone of inhibition at 500 µg/mL (Staphylococcus aureus [11]) | zone of inhibition at 1000 µg/mL (Candida albicans [12]) | zone of inhibition at 500 µg/mL (Clostridium perfringens [13]) | zone of inhibition at 500 µg/mL (Trichophyton rubrum [14]) | zone of inhibition at 500 µg/mL (Nannizzia gypsea [15]) | zone of inhibition at 500 µg/mL (Aspergillus flavus [16]) | zone of inhibition at 500 µg/mL (Bacillus subtilis [17]) | zone of inhibition at 1000 µg/mL (Trichophyton rubrum [18]) | zone of inhibition at 500 µg/mL (Escherichia coli [19]) | zone of inhibition at 1000 µg/mL (Staphylococcus aureus [20]) | further results
1 | COC(=O)/C=C1/C(=O)NC(=S)N1/N=C/c1c[nH]nc1-c1cc(Cl)sc1Cl | 9 mm | 10 mm | 12 mm | 10 mm | 9 mm | 9 mm | 5 mm | 6 mm | 5 mm | 8 mm | 6 mm | 6 mm | 11 mm | 12 mm | 5 mm | 9 mm | 7 mm | 13 mm | 8 mm | 7 mm | zone of inhibition at 500 µg/mL (Pseudomonas aeruginosa [21]): 8 mm; zone of inhibition at 1000 µg/mL (Aspergillus niger [22]): 6 mm
2 | CSc1ccc(-c2n[nH]cc2-c2nc(-c3ccc(Br)cc3)c(-c3ccc(Br)cc3)[nH]2)cc1 | 3 mm | 13 mm | 4 mm | 4 mm | 3 mm | 3 mm | 11 mm | 4 mm | 5 mm | 5 mm | 2 mm | 12 mm | 3 mm | 7 mm | 3 mm | 12 mm | 4 mm | 8 mm | 2 mm | 3 mm | zone of inhibition at 500 µg/mL (Pseudomonas aeruginosa [21]): 2 mm; zone of inhibition at 1000 µg/mL (Aspergillus niger [22]): 6 mm
3 | CSc1ccc(-c2n[nH]cc2-c2nc(-c3ccccc3)c(-c3ccccc3)[nH]2)cc1 | 7 mm | 5 mm | 4 mm | 4 mm | 5 mm | 3 mm | 9 mm | 6 mm | 9 mm | 5 mm | 3 mm | 10 mm | 3 mm | 11 mm | 5 mm | 4 mm | 4 mm | 12 mm | 6 mm | 4 mm | zone of inhibition at 500 µg/mL (Pseudomonas aeruginosa [21]): 4 mm; zone of inhibition at 1000 µg/mL (Aspergillus niger [22]): 10 mm
4 | Clc1cc(-c2n[nH]cc2-c2nc(-c3ccccc3)c(-c3ccccc3)[nH]2)c(Cl)s1 | 6 mm | 10 mm | 8 mm | 7 mm | 6 mm | 6 mm | 9 mm | 5 mm | 9 mm | 4 mm | 5 mm | 10 mm | 7 mm | 9 mm | 4 mm | 9 mm | 3 mm | 10 mm | 5 mm | 6 mm | zone of inhibition at 500 µg/mL (Pseudomonas aeruginosa [21]): 5 mm; zone of inhibition at 1000 µg/mL (Aspergillus niger [22]): 10 mm
